Test results taken from ChEMBL document CHEMBL1811752, “Synthesis and pharmacological characterization of bicyclic triple reuptake inhibitor 3-aryl octahydrocyclopenta[c]pyrrole analogues” (J Med Chem, 2011).

How the values were obtained:
[1] = biological target: Sodium-dependent serotonin transporter (Homo sapiens, UniProt P31645); test: Inhibition of serotonin reuptake at SERT expressed in HEK293 cells; type: cell-based
[2] = biological target: Sodium-dependent noradrenaline transporter (Homo sapiens, UniProt P23975); test: Inhibition of norepinephrine reuptake at NET expressed in MDCK cells; type: cell-based
[3] = biological target: Sodium-dependent dopamine transporter (Homo sapiens, UniProt Q01959); test: Inhibition of dopamine reuptake at DAT expressed in CHO-K1 cells; type: cell-based
[4] = Half life in human liver microsomes at 3 uM by LC-MS/MS analysis; type: ADME, Microsome
How it was run: (§1)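 Human or mouse liver microsomes (0.5 mg/mL) incubated with 3 μM compound at 37 °C. Reaction started with NADPH and stopped with methanol containing internal standard. Loss of compound followed over 45 min by LC-MS/MS. Peak area ratio to internal standard plotted against time and the slope of the line taken.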

[5] = Half life in mouse liver microsomes at 3 uM by LC-MS/MS analysis; type: ADME, Microsome; how it was run: as §1
[6] = biological target: T1, CYP1A (Homo sapiens, UniProt P04798+P05177); test: Inhibition of CYP1A in human liver microsomes by LC-MS/MS analysis; type: ADME, Microsome
T1 sequence (P04798 whole entry): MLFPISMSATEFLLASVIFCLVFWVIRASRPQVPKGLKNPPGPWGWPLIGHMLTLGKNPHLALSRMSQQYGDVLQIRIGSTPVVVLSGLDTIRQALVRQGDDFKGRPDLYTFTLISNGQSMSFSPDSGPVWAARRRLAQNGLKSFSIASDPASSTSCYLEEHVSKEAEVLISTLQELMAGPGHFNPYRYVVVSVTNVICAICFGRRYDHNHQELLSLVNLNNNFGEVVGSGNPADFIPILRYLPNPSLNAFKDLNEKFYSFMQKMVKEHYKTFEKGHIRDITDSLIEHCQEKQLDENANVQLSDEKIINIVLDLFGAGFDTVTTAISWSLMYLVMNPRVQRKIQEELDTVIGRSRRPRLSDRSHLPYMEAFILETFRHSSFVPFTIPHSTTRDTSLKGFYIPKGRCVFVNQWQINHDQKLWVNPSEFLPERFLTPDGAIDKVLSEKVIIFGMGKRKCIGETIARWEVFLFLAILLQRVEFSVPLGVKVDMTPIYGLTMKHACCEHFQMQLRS
T1 sequence (P05177 whole entry): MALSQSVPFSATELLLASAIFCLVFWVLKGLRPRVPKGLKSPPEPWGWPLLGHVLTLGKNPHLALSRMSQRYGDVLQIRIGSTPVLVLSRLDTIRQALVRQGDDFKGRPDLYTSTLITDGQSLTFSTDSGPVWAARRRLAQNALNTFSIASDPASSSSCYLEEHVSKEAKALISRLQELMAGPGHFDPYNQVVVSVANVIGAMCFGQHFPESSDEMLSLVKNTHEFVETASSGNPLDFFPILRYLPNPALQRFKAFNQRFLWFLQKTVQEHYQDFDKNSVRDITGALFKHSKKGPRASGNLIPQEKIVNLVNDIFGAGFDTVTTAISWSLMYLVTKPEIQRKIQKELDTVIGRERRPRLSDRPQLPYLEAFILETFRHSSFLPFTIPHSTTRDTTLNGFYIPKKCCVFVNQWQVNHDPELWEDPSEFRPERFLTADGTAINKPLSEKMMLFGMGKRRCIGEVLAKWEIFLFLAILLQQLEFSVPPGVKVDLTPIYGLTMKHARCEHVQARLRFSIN
How it was run: (§2)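 Human liver microsomes incubated with isoform-specific substrates and compound, typically 0.1–25 μM. Metabolite formation read by LC-MS/MS, […]. IC50 calculated from the decrease in metabolite formation relative to vehicle control.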

[7] = biological target: Cytochrome P450 2C9 (Homo sapiens, UniProt P11712); test: Inhibition of CYP2C9 in human liver microsomes by LC-MS/MS analysis; type: ADME, Microsome; how it was run: as §2
[8] = biological target: Cytochrome P450 2C19 (Homo sapiens, UniProt P33261); test: Inhibition of CYP2C19 in human liver microsomes by LC-MS/MS analysis; type: ADME, Microsome; how it was run: as §2
[9] = biological target: Cytochrome P450 2D6 (Homo sapiens, UniProt P10635); test: Inhibition of CYP2D6 in human liver microsomes by LC-MS/MS analysis; type: ADME, Microsome; how it was run: as §2
[10] = biological target: Cytochrome P450 3A4 (Homo sapiens, UniProt P08684); test: Inhibition of CYP3A4 in human liver microsomes by LC-MS/MS analysis; type: ADME, Microsome; how it was run: as §2
[11] = biological target: Voltage-gated inwardly rectifying potassium channel KCNH2 (Homo sapiens, UniProt Q12809); test: Inhibition of human ERG expressed in CHO cells by high throughput single cell planar patch clamp method; type: cell-based
Voltage-gated inwardly rectifying potassium channel KCNH2, sequence (Q12809 whole entry): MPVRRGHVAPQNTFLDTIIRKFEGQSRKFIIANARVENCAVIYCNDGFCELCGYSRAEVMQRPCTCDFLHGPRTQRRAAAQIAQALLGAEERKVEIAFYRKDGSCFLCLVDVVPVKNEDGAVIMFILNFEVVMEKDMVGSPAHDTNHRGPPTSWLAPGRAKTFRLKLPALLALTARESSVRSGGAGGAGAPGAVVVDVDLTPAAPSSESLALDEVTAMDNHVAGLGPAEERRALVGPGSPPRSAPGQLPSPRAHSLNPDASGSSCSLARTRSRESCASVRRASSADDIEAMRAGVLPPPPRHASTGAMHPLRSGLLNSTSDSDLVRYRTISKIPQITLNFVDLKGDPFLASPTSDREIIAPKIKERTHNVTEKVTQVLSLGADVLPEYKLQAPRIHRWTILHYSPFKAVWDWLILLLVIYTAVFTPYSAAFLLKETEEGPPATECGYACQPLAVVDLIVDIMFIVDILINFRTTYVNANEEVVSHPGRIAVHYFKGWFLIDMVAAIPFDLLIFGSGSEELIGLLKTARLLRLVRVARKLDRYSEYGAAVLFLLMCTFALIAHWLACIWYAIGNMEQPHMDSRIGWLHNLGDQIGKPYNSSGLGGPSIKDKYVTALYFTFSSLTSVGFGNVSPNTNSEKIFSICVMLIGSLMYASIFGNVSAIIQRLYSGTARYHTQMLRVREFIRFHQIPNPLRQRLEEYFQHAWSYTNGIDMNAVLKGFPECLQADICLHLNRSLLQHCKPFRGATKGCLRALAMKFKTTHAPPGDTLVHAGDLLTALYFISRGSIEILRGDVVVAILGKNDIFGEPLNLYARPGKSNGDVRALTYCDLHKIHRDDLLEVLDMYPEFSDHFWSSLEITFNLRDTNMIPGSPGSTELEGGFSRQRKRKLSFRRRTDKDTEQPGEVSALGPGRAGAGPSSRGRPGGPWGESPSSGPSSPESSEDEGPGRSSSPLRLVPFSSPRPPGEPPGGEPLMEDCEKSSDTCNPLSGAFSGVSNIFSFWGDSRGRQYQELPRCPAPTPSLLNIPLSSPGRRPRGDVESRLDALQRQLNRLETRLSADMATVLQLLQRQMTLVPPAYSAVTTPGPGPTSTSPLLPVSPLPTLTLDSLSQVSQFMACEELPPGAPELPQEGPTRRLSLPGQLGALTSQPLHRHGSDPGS

Cytochrome P450 2C19, sequence (P33261 whole entry): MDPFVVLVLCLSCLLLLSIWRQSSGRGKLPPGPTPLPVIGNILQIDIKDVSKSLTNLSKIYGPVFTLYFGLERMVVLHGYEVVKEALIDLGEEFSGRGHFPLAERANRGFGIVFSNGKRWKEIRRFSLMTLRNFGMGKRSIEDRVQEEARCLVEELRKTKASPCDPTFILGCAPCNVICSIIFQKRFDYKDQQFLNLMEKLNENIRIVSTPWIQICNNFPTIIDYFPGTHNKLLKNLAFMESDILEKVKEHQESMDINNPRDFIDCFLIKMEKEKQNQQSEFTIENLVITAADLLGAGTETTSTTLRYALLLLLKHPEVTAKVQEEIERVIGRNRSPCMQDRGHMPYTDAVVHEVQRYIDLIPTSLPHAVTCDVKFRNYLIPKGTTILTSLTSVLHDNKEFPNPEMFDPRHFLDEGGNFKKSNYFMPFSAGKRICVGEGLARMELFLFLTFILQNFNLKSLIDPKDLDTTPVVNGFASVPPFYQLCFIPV
Sodium-dependent serotonin transporter, sequence (P31645 whole entry): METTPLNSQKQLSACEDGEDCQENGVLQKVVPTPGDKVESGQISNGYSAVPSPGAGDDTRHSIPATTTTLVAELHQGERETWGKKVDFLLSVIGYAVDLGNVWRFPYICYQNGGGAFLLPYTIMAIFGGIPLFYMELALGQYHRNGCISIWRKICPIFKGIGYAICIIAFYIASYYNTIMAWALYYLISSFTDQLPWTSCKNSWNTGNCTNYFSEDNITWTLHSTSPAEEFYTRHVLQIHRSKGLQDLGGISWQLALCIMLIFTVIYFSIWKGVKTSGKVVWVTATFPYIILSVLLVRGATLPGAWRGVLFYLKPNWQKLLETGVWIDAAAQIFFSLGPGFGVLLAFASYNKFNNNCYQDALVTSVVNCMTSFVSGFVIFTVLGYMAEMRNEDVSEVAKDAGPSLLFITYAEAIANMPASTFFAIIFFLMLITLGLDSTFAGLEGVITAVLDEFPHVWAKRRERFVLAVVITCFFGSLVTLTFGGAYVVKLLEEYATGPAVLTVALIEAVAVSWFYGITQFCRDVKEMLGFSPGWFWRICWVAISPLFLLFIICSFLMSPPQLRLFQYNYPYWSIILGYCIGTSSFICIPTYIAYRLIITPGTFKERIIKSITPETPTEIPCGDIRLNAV
Cytochrome P450 2C9, sequence (P11712 whole entry): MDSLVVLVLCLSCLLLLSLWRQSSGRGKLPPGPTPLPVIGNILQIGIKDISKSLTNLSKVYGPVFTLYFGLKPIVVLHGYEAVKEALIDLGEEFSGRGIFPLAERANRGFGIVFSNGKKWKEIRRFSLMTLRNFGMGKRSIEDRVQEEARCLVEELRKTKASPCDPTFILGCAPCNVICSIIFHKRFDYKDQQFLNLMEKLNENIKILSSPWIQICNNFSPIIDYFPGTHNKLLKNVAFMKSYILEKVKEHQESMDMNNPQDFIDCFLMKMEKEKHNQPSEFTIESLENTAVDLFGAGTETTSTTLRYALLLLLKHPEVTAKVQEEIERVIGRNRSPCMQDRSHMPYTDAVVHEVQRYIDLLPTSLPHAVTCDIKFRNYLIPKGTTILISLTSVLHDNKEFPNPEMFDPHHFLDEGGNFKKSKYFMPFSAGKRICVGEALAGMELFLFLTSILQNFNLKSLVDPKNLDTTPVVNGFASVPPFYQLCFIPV
Cytochrome P450 3A4, sequence (P08684 whole entry): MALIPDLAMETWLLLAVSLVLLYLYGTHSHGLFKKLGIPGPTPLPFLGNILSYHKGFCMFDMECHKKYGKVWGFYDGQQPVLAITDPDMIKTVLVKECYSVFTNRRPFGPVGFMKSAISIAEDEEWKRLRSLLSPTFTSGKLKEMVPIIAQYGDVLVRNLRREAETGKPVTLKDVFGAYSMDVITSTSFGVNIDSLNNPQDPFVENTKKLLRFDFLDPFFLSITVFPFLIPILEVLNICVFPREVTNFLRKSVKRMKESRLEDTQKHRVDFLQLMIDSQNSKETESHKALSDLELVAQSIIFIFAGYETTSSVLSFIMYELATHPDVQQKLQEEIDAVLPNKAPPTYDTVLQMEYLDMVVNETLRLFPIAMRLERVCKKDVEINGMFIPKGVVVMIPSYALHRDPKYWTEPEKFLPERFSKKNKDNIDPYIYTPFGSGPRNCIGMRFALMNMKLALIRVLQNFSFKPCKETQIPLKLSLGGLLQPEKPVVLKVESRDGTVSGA
Sodium-dependent dopamine transporter, sequence (Q01959 whole entry): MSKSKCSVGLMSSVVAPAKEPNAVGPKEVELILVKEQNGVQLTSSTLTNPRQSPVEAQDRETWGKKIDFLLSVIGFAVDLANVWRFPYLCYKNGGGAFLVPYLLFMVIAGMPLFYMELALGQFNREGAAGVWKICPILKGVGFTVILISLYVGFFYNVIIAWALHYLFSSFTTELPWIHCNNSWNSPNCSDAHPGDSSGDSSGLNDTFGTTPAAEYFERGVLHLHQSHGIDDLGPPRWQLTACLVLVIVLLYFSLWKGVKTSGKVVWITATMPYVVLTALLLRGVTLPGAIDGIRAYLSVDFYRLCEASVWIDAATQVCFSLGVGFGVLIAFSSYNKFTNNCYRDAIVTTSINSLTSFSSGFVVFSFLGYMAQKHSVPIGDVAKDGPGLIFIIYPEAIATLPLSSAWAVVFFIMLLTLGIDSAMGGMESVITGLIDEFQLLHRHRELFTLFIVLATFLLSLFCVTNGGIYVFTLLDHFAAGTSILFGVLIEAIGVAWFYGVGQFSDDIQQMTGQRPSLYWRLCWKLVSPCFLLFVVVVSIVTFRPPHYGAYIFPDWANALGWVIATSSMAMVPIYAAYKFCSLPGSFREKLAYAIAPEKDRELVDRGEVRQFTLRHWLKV
Sodium-dependent noradrenaline transporter, sequence (P23975 whole entry): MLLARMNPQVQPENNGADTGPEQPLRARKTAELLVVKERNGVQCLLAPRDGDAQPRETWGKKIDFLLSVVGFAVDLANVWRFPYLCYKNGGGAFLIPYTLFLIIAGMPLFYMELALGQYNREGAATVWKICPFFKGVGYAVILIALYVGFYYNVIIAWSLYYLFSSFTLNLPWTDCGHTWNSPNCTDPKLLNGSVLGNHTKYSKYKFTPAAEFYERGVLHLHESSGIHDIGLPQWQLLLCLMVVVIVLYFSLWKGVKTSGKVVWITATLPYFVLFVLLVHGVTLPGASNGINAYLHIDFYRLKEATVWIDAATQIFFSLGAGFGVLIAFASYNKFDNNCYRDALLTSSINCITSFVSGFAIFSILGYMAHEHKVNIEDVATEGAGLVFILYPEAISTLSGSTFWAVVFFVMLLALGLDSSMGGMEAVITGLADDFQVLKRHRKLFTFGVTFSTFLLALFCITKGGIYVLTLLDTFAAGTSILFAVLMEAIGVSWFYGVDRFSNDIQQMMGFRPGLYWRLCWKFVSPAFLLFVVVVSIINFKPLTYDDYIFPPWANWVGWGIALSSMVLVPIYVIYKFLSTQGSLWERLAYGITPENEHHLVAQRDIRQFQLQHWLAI
Cytochrome P450 2D6, sequence (P10635 whole entry): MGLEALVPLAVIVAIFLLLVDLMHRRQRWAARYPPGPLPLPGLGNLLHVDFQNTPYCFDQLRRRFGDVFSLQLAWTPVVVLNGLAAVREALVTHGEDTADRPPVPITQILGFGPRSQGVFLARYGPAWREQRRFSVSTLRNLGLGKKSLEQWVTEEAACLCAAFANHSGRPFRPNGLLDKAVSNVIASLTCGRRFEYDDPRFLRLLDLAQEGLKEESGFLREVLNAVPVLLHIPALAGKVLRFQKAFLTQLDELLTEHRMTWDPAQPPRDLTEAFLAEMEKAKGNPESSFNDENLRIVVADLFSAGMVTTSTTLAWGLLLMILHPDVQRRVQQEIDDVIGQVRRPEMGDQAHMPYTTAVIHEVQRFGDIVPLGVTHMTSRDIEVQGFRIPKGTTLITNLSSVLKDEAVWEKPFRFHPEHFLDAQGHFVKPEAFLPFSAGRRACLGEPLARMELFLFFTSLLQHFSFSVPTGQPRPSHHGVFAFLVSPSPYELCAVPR

Compound | IC50 [1] [nM] | IC50 [2] [nM] | IC50 [3] [nM] | half-life at 3 µM [4] [min] | half-life at 3 µM [5] [min] | IC50 [6] [µM] | IC50 [7] [µM] | IC50 [8] [µM] | IC50 [9] [µM] | IC50 [10] [µM] | IC50 [11] [µM]
CN1C[C@@H]2CCC[C@]2(c2ccc(F)c(F)c2)C1 (racemic) | 1100 | 6460 | 2820 | – | – | – | – | – | – | – | –
CN1C[C@@H]2CCC[C@]2(c2ccc(Cl)c(Cl)c2)C1 (racemic) | 8.91 | 24 | 67.6 | – | – | – | – | – | – | – | –
CN1C[C@@H]2CCCC[C@]2(Cc2ccc(Cl)c(Cl)c2)C1 (stereo in doubt) | 339 | 4470 | 490 | – | – | – | – | – | – | – | –
Clc1ccc([C@]23CCCC[C@@H]2CNC3)cc1Cl (racemic; 19b) | 1910 | 2140 | 457 | – | – | – | – | – | – | – | –
Clc1ccc([C@]23CCCC[C@@H]2CNC3)cc1Cl (racemic; 19a) | 1820 | 6030 | 1020 | – | – | – | – | – | – | – | –
COc1cccc([C@]23CCC[C@H]2CN(C)C3)c1 (racemic) | 692 | > 10000 | > 10000 | – | – | – | – | – | – | – | –
CN1C[C@@H]2CCC[C@]2(c2cc(Cl)cc(Cl)c2)C1 (racemic) | 331 | 4270 | 9770 | – | – | – | – | – | – | – | –
CCN1C[C@@H]2CCCC[C@]2(c2ccc(Cl)c(Cl)c2)C1 (single isomer, unassigned) | 69.2 | 38 | 10 | 55 | 33 | 4.23 | > 5 | > 25 | 2.92 | > 5 | 4.33
c1ccc2cc([C@@]34CCC[C@@H]3CNC4)ccc2c1 | 120 | 60.3 | 30.2 | 28 | 56 | 0.71 | 14.4 | 7.19 | 10.8 | 10.7 | –
Clc1ccc([C@@]23CCC[C@@H]2CNC3)cc1Cl | 49 | 107 | 123 | 262 | 91 | 18.7 | > 25 | 11.9 | 6.96 | > 5 | 5.28
Clc1ccc(C[C@]23CCCC[C@H]2CNC3)cc1Cl | 661 | 5370 | 501 | – | – | – | – | – | – | – | –
CN1C[C@@H]2CCCC[C@]2(c2ccc3ccccc3c2)C1 (racemic) | 4.79 | 537 | 20.4 | – | – | – | – | – | – | – | –
CN1C[C@@H]2CCCC[C@]2(c2ccc(Cl)cc2Cl)C1 (racemic) | 347 | 912 | 1290 | – | – | – | – | – | – | – | –
CCN1C[C@H]2CCCC[C@@]2(c2ccc(Cl)c(Cl)c2)C1 | 45.7 | 26.9 | 25.1 | 68 | 52 | > 25 | > 5 | 17.9 | 0.25 | > 5 | 4.73
Clc1ccc(C[C@@]23CCCC[C@@H]2CNC3)cc1Cl | 49 | 2950 | 158 | > 300 | > 300 | – | – | – | < 0.05 | – | –
CN1C[C@H]2CCC[C@@]2(c2ccc3ccccc3c2)C1 | 14.5 | 191 | 28.8 | 19 | 18 | – | – | – | 12.8 | – | –
c1ccc2cc([C@]34CCC[C@H]3CNC4)ccc2c1 | 13.5 | 14.1 | 33.9 | 25 | 26 | 4.13 | > 25 | > 25 | 9.42 | 2.65 | –
CN1C[C@@H]2CCC[C@]2(c2ccc3ccccc3c2)C1 (racemic) | 3.55 | 468 | 100 | – | – | – | – | – | – | – | –

Compound | IC50 [1] [nM] | IC50 [2] [nM] | IC50 [3] [nM] | half-life at 3 µM [4] [min] | half-life at 3 µM [5] [min] | IC50 [6] [µM] | IC50 [7] [µM] | IC50 [8] [µM] | IC50 [9] [µM] | IC50 [10] [µM] | IC50 [11] [µM]
COc1ccc([C@]23CCC[C@H]2CN(C)C3)cc1 (racemic) | 4.47 | > 10000 | > 10000 | – | – | – | – | – | – | – | –
CN1C[C@H]2CCCC[C@@]2(Cc2ccc(Cl)c(Cl)c2)C1 (stereo in doubt) | 5.5 | 3800 | 479 | 121 | 25 | – | – | – | < 0.05 | – | –
Clc1ccc([C@]23CCCC[C@H]2CNC3)cc1Cl | 97.7 | 178 | 457 | > 300 | > 300 | 7.96 | > 25 | > 25 | 2.65 | 8.39 | 6.48
CN1C[C@@H]2CCCC[C@]2(c2cccc3ccccc23)C1 (racemic) | 162 | 417 | 1320 | – | – | – | – | – | – | – | –
CN1C[C@@H]2CCCC[C@]2(c2ccc3ccccc3c2)C1 | 6.92 | 724 | 309 | 46 | 18 | – | – | – | 0.56 | – | –
CN1C[C@@H]2CCCC[C@]2(c2ccccc2)C1 (racemic) | 724 | 562 | 1580 | – | – | – | – | – | – | – | –
CN1C[C@@H]2CCC[C@]2(c2ccc(Cl)c(Cl)c2)C1 (single isomer, unassigned) | 83.2 | 95.5 | 47.9 | 28 | 27 | 1.49 | 9.83 | 2.22 | 4.35 | 12.7 | –
Clc1ccc([C@]23CCCC[C@H]2CNC3)cc1Cl (racemic) | 115 | 112 | 204 | – | – | – | – | – | – | – | –
CN1C[C@H]2CCCC[C@@]2(c2ccc3ccccc3c2)C1 | 12.6 | 537 | 61.7 | 17 | 7 | – | – | – | 13.6 | – | –
CN1C[C@@H]2CCCC[C@]2(c2cccc3ccccc23)C1 | 977 | > 10000 | 3310 | – | – | – | – | – | – | – | –
CN1C[C@@H]2CCC[C@]2(c2ccc3ccccc3c2)C1 | 2.29 | 209 | 182 | 36 | 18 | – | – | – | 2.61 | – | –
Clc1ccc([C@@]23CCCC[C@@H]2CNC3)cc1Cl | 91.2 | 204 | 83.2 | > 300 | > 300 | 6.14 | > 25 | > 25 | 7.93 | 12.8 | 3.64
CN1C[C@@H]2CCCC[C@]2(c2ccc(F)c(F)c2)C1 (racemic) | 1230 | 2340 | 417 | – | – | – | – | – | – | – | –
COc1cccc([C@]23CCCC[C@H]2CN(C)C3)c1 (racemic) | 148 | 2450 | 3390 | – | – | – | – | – | – | – | –
COc1ccc([C@]23CCCC[C@H]2CN(C)C3)cc1OC (racemic) | 34.7 | 5890 | 9770 | – | – | – | – | – | – | – | –
COc1ccc([C@]23CCCC[C@H]2CN(C)C3)cc1 (racemic) | 129 | 14100 | 1000 | – | – | – | – | – | – | – | –
CN1C[C@H]2CCCC[C@@]2(c2cccc3ccccc23)C1 | 33.1 | 204 | 2450 | – | – | – | – | – | – | – | –
